Usually IC50 stands for the concentration needed to halve the response being measured. By inhibition is commonly meant the drop in the measured response relative to a control, in per cent.

Here are results for one compound from ChEMBL document CHEMBL2390901, “Synthesis and biological evaluation of N-(4-hydroxy-3-mercaptonaphthalen-1-yl)amides as inhibitors of angiogenesis and tumor growth” (Eur J Med Chem, 2013).

SMILES strings stand for the structures.

One assay concerns MDA-MB-231. As to the kind of experiment: Antiproliferative activity against human MDA-MB-231 cells after 48 hrs by MTT assay. Conditions: MDA-MB-231, 48 h. The class given is functional, cell-based. A digest of the protocol: (§1)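 Cells kept in RPMI 1640 with 10 % FBS at 37 °C, 5 % CO2. Seeded 5,000/well, allowed 4 h, then exposed to serial dilutions for 48 h. MTT added for the last 4 h; formazan dissolved in DMSO, absorbance at 570 nm.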
Background: Tetrazolium assays rely on reduction of a dye to a coloured formazan, in cell work by metabolically active cells.

For assay [1], the target named is RAC-alpha serine/threonine-protein kinase (Homo sapiens) (UniProt P31749). As to the kind of experiment: Inhibition of AKT1 (unknown origin) at 10 uM after 30 mins by fluorescence assay. The method, boiled down: (§2)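 Single 10 μM test. Enzyme preincubated with compound in Hepes/Tris pH 7.4, EGTA/Tris, MgCl2, DTT, 0.008 % Tween 20. Substrate peptide and ATP added; 30 min at room temperature. Stopped with EDTA; europium-labelled anti-phospho PT66 antibody added, TR-FRET read after 60 min. Percent inhibition versus control enzyme activity; no-enzyme basal control; duplicate.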
Sequence of RAC-alpha serine/threonine-protein kinase (Homo sapiens) (P31749 whole entry): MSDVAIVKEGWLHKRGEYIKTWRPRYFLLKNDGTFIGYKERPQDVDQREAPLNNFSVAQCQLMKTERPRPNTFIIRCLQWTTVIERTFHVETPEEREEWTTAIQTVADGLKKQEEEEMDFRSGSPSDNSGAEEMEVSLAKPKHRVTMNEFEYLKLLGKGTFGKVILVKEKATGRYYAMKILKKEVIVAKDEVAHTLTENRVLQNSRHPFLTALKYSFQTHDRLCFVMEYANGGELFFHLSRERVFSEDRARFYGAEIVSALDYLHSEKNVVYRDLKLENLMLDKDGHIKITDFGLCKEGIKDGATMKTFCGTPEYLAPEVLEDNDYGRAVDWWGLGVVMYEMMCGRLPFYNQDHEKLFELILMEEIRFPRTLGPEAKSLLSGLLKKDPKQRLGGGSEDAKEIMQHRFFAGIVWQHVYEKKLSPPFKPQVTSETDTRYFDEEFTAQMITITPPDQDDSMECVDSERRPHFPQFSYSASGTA

Assay [2] relates to Aorta. As to the kind of experiment: Antiangiogenic activity in Sprague-Dawley rat aortic rings assessed as inhibition of microvessel outgrowth at 10 uM after 6 days by matrigel assay. Type of assay: functional. Conditions: 144 h. The method, boiled down:
(§3)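 Aortas from 8–10-week-old male Sprague Dawley rats cleaned of fibroadipose tissue, cut into 1-mm rings, embedded between two Matrigel layers. Compound or vehicle (0.5 % DMSO) added every other day for 6 days; imaged day 7 (×200). Sprouting area quantified as pixels versus vehicle; mean ± SD, three independent experiments.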

A further assay has as its system HCT-116. As to the kind of experiment: Antiproliferative activity against human HCT116 cells after 48 hrs by MTT assay. The class given is functional, cell-based. The following applies: HCT-116, 48 h. The method, boiled down: as §1
Assay [3] concerns Aorta. As to the kind of experiment: Antiangiogenic activity in Sprague-Dawley rat aortic rings assessed as reduction of microvessel outgrowth after 6 days by matrigel assay. The class given is functional, tissue-based. The method, boiled down: as §3
Assay [4] concerns the target ALK tyrosine kinase receptor (Homo sapiens) (UniProt Q9UM73). As to the kind of experiment: Inhibition of ALK (unknown origin) at 10 uM after 30 mins by fluorescence assay. The method, boiled down:
as §2

The next assay has as its system PC-3. As to the kind of experiment: Antiproliferative activity against human PC3 cells after 48 hrs by MTT assay. Type of assay: functional, cell-based. Conditions: PC-3, 48 h. The method, boiled down: as §1
The subject of assay [5] is Aorta. As to the kind of experiment: Antiangiogenic activity in Sprague-Dawley rat aortic rings assessed as inhibition of microvessel outgrowth at 50 uM after 6 days by matrigel assay. Type of assay: functional. Conditions: 144 h. A digest of the protocol: as §3
For assay [6], the system named is HUVEC. As to the kind of experiment: Antiangiogenic activity in HUVEC assessed as inhibition of tube formation at 10 uM after 6 hrs by matrigel assay. Type of assay: functional. The following applies: Homo sapiens. A digest of the protocol:
(§4)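 HUVECs seeded at 40,000 cells/well on Matrigel (gelled 30 min, 37 °C) in M199 with 5 % FBS plus compound or vehicle (0.5 % DMSO); 6 h at 37 °C, 5 % CO2. Tubes photographed by phase-contrast (×200); tube area measured as pixels and compared with vehicle. Mean ± SD of three independent experiments.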

In assay [7] the test system is Aorta. As to the kind of experiment: Antiangiogenic activity in Sprague-Dawley rat aortic rings assessed as inhibition of microvessel outgrowth at 1 uM after 6 days by matrigel assay. Type of assay: functional. Conditions: 144 h. A digest of the protocol:
as §3

The test system of assay [8] is HUVEC. As to the kind of experiment: Antiangiogenic activity in HUVEC assessed as inhibition of tube formation at 50 uM after 6 hrs by matrigel assay. Conditions: Homo sapiens. The class given is functional. A digest of the protocol:
as §4

Sequence of ALK tyrosine kinase receptor (Homo sapiens) (Q9UM73 19-1620 limits assumed): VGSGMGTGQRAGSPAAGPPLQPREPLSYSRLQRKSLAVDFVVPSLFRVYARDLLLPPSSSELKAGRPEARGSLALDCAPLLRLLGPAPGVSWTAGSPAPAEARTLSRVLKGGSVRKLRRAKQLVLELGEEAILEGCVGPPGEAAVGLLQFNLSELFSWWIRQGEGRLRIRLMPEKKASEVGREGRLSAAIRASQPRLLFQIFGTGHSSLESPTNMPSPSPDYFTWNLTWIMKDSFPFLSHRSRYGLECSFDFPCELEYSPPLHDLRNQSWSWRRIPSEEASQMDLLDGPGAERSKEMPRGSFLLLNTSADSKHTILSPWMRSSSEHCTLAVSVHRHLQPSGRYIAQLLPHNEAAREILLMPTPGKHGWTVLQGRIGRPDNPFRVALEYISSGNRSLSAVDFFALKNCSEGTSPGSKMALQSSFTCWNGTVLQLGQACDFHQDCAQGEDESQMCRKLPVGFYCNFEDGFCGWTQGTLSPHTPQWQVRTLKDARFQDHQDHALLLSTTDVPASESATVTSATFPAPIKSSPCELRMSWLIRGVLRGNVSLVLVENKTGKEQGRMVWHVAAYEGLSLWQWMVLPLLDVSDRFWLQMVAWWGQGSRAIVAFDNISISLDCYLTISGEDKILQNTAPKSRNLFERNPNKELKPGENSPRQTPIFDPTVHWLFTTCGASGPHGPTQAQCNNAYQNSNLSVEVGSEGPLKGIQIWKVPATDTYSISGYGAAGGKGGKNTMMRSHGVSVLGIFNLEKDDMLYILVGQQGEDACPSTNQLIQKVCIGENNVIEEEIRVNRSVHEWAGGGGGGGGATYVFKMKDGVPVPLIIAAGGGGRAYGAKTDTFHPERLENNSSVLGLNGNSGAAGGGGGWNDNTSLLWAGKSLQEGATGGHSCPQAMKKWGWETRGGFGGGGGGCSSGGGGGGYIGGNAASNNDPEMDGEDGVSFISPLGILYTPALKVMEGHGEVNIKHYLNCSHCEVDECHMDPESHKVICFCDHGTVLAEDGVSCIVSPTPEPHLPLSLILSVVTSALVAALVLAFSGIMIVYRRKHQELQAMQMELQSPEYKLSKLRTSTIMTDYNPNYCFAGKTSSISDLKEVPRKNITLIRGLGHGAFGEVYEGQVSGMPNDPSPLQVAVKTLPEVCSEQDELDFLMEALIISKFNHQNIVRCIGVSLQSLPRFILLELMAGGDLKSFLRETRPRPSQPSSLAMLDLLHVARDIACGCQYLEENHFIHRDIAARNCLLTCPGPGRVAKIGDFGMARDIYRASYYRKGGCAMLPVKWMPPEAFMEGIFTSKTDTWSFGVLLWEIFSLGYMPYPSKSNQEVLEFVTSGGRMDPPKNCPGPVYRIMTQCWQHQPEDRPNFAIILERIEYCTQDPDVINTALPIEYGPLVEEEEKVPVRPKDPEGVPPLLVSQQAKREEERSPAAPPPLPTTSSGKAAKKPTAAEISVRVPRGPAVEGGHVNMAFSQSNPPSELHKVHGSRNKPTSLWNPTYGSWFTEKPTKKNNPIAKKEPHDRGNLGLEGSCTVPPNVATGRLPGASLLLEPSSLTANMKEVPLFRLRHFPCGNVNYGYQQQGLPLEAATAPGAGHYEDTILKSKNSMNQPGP

Turning to `Cc1nnc(Sc2cc(NC(=O)c3ccc(Cl)cc3)c3ccccc3c2O)s1`, the half-inhibitory concentration (IC50) is > 100 µM in the assay on MDA-MB-231, > 100 µM in the assay with HCT-116 and 49.5 µM with PC-3. In addition, the inhibition was 8.48% in assay [1] and 9.25% in [4]. For the same compound, the values for the inhibition at 10 µM in the assay on Aorta [2] and in the assay on HUVEC [6] were 23% and 81%, respectively. For the same compound, in the assay with Aorta [3], the Activity result was “Dose-dependent effect”. The inhibition at 50 µM was 91% in the assay on Aorta [5] and > 80% in the assay with HUVEC [8]. In addition, the inhibition at 1 µM with Aorta [7] was determined as 18%.
